Assay outcomes from PubChem BioAssay.
CHRM5 agonist: CHRM5 agonism in calcium assay. CHO-K1 hM5 cells, Fluo-8 calcium fluorescence; 0% DMSO wells, 100% maximal acetylcholine response. activation, % at 3 µM. 360,000 tested, 0.19% active;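 active means activation above the run's mean over test compounds plus 3 SD, cut at about 23% in these data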;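 further: signal is peak over basal fluorescence ratio across the kinetic read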
CHRM4 agonist: CHRM4 agonism in calcium assay; P08173; CHO-K1 hM4/Gqi5, Fluo-8 calcium fluorescence; vehicle 0%, full acetylcholine response 100%; activation, % at 3 µM; 360,000 tested, 0.14% active; AID 624127;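 active means activation above the run mean over all test wells plus 3 SD, cut at about 32% in these data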;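 further: peak over basal fluorescence ratio per well then scaled between controls; 0% = DMSO wells and 100% = acetylcholine at EC100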
Target sequence (P08173 whole entry, looked up): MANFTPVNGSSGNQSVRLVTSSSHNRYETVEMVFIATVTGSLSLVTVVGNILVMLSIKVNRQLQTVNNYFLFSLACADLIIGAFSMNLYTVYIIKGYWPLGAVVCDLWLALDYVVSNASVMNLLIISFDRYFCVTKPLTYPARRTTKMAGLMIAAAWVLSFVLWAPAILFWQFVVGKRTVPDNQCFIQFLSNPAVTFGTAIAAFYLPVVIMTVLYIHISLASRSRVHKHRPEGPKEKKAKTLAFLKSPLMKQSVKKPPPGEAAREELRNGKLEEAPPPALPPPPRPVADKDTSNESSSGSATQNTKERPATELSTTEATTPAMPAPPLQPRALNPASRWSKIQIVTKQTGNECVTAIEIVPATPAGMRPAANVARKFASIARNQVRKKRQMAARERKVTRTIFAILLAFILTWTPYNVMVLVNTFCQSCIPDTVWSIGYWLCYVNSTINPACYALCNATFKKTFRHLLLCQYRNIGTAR
CHRM5 PAM: CHRM5 positive allosteric modulation; P08912; CHO-K1 hM5, Fluo-8 calcium, ACh EC20 PAM; 0% = ACh EC20, 100% = ACh EC100; activation, % at 3 µM; 360,000 tested, 0.3% active; AID 624038;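 active means activation above the run cutoff, the mean activation of all test compounds plus 3 SD, cut at about 18% in these data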
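System – CHO-K1 hM5 cells · Compound – 3 µM, single dose · Incubation – compound preincubation 140 s before EC20 acetylcholine addition · Technique – Fluo-8 calcium fluorescence · Measure – Max/basal fluorescence ratio as % of EC20–EC100 ACh window · Benchmarks – low control EC20 acetylcholine (0%), high control EC100 acetylcholine (100%) · Replication – singlicate, one well per test compound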
CHRM4 PAM: positive allosteric modulators of human muscarinic M4 receptor; AID 624126; CHO-K1 hM4/Gqi5, Fluo-8 calcium fluorescence, ACh EC20; 0% = ACh EC20, 100% = maximal ACh; 360,000 tested, 0.4% active; activation, % at 3 µM;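 active means activation above its plate's cutoff, the mean activation of sample wells plus 3 SD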
M4 antag: CHRM4 antagonism in calcium assay; P08173; CHO-hM4 cells, ACh EC80, Fluo-8 calcium fluorescence; inhibition, % at 3 µM; 360,000 tested, 0.73% active;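 active means inhibition above its plate's cutoff, the mean inhibition of sample wells plus 3 SD, cut at about 27% in these data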;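 further: 0% = acetylcholine EC80 with DMSO and 100% = DMSO without agonist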
CHRM5 antagonist: antagonists of human muscarinic M5 receptor (CHRM5) | CHO-hM5 cells, Fluo-8 calcium fluorescence, ACh EC80 | inhibition, % at 3 µM | 360,000 tested, 0.59% active;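 active means inhibition above a per-plate cutoff, the mean of that plate's test compounds plus 3 SD, cut at about 27% in these data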;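 further: 0% = acetylcholine EC80 with DMSO and 100% = DMSO without agonist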
Active calls of the source: *. Sampled rows, rich in hits. Any-hit rate of the full collection: about 1.9%.

SMILES	CHRM5 agonist	CHRM4 agonist	CHRM5 PAM	CHRM4 PAM	M4 antag	CHRM5 antagonist
Cc1cc(C(=O)N2CCC2(C)C(=O)O)c(C)o1 (stereo unspecified)	0	1	5	18*	-25	-19
CSc1sc(C(=O)NCC2CC2)c2c1S(=O)(=O)N(C)c1ccccc1-2	3	7	-12	-9	-10	9
COc1cc(OC)c(OC)cc1CN1CCN(Cc2ccc(C(F)(F)F)cc2)CC1	0	1	22*	4	-9	-7
CN(Cc1ccccc1)C(=O)c1ccc(NC(=O)C2CCCN(C(=O)OC(C)(C)C)C2)cc1 (stereo unspecified)	9	17	-11	-14	-4	10
CCn1c(C)c(C(C)=O)c(N2CCN(c3ccc(F)cc3)CC2)nc1=S	-6	2	14	11	5	2
N/C(Cc1ccccc1Sc1ccccc1)=N\O	0	2	-7	4	-1	11
O=C(O)c1nnn(-c2cccc(C(F)(F)F)c2)c1-c1ccccc1	5	0	2	-9	1	6
O=C1c2ccccc2C(Nc2ccc(Cl)cn2)N1c1ccccn1 (stereo unspecified)	-2	0	-1	18*	-13	4
CC(=O)c1[nH]c(C)c(C(=O)N2CCCC(Nc3cccc(F)c3)C2)c1C (stereo unspecified)	-2	1	10	4	-9	-32
CCOc1cc(/C=C2\SC(=O)N(CC(=O)Nc3ccccc3F)C2=O)cc([N+](=O)[O-])c1O	0	-1	23*	11	-2	-1
Cc1ccc(-n2nc(C)cc2NC(=O)c2ccc(C)s2)cc1	-12	0	-14	-34	46*	20
Cc1onc(-c2ccccc2)c1C(=O)Nc1nnc(-c2ccncc2)s1	10	-1	14	31*	4	-15
O=C(NCC1CC1)c1csc([C@@H]2O[C@H](CO)[C@H](O)[C@H](O)[C@H]2O)n1	2	0	1	1	-5	-5
Cn1c(C(=O)OC(C(=O)NC2CCCCC2)c2cccnc2)cc2sccc21 (stereo unspecified)	-8	2	-5	4	-4	41*
COc1ccc(-c2ccc(C(=O)NCc3ccco3)c3occc23)c(C)c1	-3	0	-4	-4	9	4
CSCC[C@H](NC(=O)[C@H](Cc1ccccc1)n1c(=O)[nH]c2ccccc2c1=O)C(=O)N[C@@H](Cc1ccccc1)C(=O)O	1	0	-2	3	-3	4
O=C(c1ccc(Cl)cc1)N1CCN(CCc2ccccn2)CC1	-4	1	-1	3	-20	0
C=CCNC(=O)c1ccsc1N	9	6	4	4	-2	-3
CCCCc1nc2cc(C(=O)NCc3nccn3CC)ccc2o1	-10	1	-15	-12	32*	5
COC(=O)c1ccc(N2C(c3ccsc3)=Cc3cc4c(cc3C2CC(=O)c2ccco2)OCO4)cc1 (stereo unspecified)	-7	-1	-10	-14	30*	1
COc1ccc(Cl)cc1CC1(C)C(=O)Nc2c(Cl)cccc21 (stereo unspecified)	-2	1	-7	-3	-10	0
O=c1c2cc(NC(=S)N3CCCC3)ccc2nc2n1CCCCC2	-1	17	-21	-15	1	21
CCC(C)c1ccccc1NC(=O)COc1ccc(-n2cnnn2)cc1 (stereo unspecified)	1	2	1	20*	-13	0
CCCCCc1ccc(OCCCC[n+]2ccccc2)c(CCCCC)c1	-10	-1	-15	-17	13	9
O=C(NC1CCCC1)C(c1ccccc1)n1c(-c2cccs2)nc2ccccc21 (stereo unspecified)	-4	0	0	10	6	7
SMILES	CHRM5 agonist	CHRM4 agonist	CHRM5 PAM	CHRM4 PAM	M4 antag	CHRM5 antagonist
COc1cc(NC(=O)COC(=O)c2ccccc2F)cc(OC)c1	-2	1	4	3	29*	1
CC(=O)c1c(N2CCCCC2)nc(=S)n(Cc2ccccc2)c1C	-6	1	-1	-10	7	-1
C=CCC[C@H](Cc1ccc(F)cc1)C(=O)OC[C@@H](Cc1c[nH]c2ccccc12)NC(=O)[C@H](CC=C)CC(=O)N(CCO)Cc1ccccc1	3	10	-15	-3	45*	15
CNC(=S)N1CCN(c2cccc(OC)c2)CC1	-1	2	7	17	33*	-1
COc1ccc2[nH]cc(/C=C/c3cc[n+](C)cc3)c2c1	-4	1	3	1	-15	-1
O=C(Nc1ccccc1-c1ccccc1)NC1CC2CCCC(C1)N2CCc1ccccc1 (stereo unspecified)	-10	0	-18	-17	29*	15
COc1ccc(/C=C/C(=O)CC(O)(c2ccccc2)C(F)(F)F)cc1 (stereo unspecified)	-5	1	-11	-14	-1	3
Cc1cc(Br)ccc1NC(=O)CN1C(=O)C2C3CC(c4ccccc4)C(C3)C2C1=O (stereo unspecified)	3	10	-9	-21	28*	19
CC(/C=C1\N=C(SCc2ccccc2)SC1=O)=C\c1ccccc1	5	0	4	29	-7	5
CC(C)C(O)(C#CCN1CCCCCC1)c1ccccc1 (stereo unspecified)	-9	2	-20	-23	54*	60*
CC1(C(=O)NS(=O)(=O)c2ccccc2)CCN1C(=O)CC1CCCCC1 (stereo unspecified)	0	0	-3	0	11	11
CC(C)(C)c1cc(NC(=O)c2ccc(OC3CCCC3)cc2)no1	0	1	-1	2	-4	3
Cn1c(N)c(C(=O)COC(=O)Cc2ccc(Br)cc2)c(=O)n(C)c1=O	2	1	9	14	-10	-10
Cc1ccc(Cl)cc1N1CCN(C(=O)C2CCN(S(=O)(=O)c3c(C)nn(C)c3C)CC2)CC1	7	21	-26	-16	26	30*
CC(=O)[C@H]1CC[C@H]2[C@@H]3C=CC4=CC(=O)CC[C@@]4(C)[C@@H]3CC[C@]12C	1	5	-9	-4	8	3
C[C@H](CO)N1C[C@H](C)[C@@H](CN(C)Cc2ccc(Cl)c(Cl)c2)Oc2c(NC(=O)Cc3ccccc3)cccc2C1=O	-3	21	-28	-8	31*	7
CC(C)[C@@H]1Cc2[nH]n(C)c(=O)c2[C@H](c2ccc(F)cc2)O1	1	0	1	3	-9	9
COC(=O)C1=CN(Cc2cccs2)C=C(C(=O)OC)C1c1cccc(Cl)c1	-10	-1	-21	-7	8	9
